Measured values published in ChEMBL document CHEMBL5120825, “The azulene scaffold from a medicinal chemist's perspective: Physicochemical and in vitro parameters relevant for drug discovery” (Eur J Med Chem, 2022).
In brackets after ≈: the same amount, converted by molar mass.

How the values were obtained:
[1] = Aqueous solubility of the compound at pH 6.8 incubated for 24 hrs under shaking condition by LC-UV analysis; format: physicochemical; details: aqueous medium
Method in brief: (§1)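 The highest concentration tested was 250 μM, so results are capped at that level. Values are reported in µg/ml.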

[2] = Permeability of the compound at pH 7.4 by PAMPA assay; format: ADME; details: read-out: permeability
[3] = Lipophilicity, logP of the compound; format: physicochemical; details: octanol/water
[4] = Octanol-water partition coefficient, logD of the compound at pH 11 by HPLC analysis; format: physicochemical
[5] = Aqueous solubility of the compound at pH 4.5 incubated for 24 hrs under shaking condition by LC-UV analysis; format: physicochemical; details: aqueous medium; method in brief: as §1
[6] = Octanol-water partition coefficient, logD of the compound at pH 2 by HPLC analysis; format: physicochemical
[7] = Aqueous solubility of the compound at pH 2.2 incubated for 24 hrs under shaking condition by LC-UV analysis; format: physicochemical; details: aqueous medium; method in brief: as §1
[8] = Metabolic stability in human liver microsomes assessed as hepatic blood flow at 1 uM preincubated with compound followed by NADPH addition by LC-MS/MS analysis; format: ADME, Microsome; details: read-out: QH

| Compound | solubility thermodynamic at 24 h [1] | Papp [2] | logP ([3]; read-out: logP) | logD ([4]; read-out: logD) | solubility thermodynamic at 24 h [5] | logD ([6]; read-out: logD) | solubility thermodynamic at 24 h [7] | hepatic extraction ratio at 1 µM [8] | logP [3] | logD [4] | logD [6] |
| --- | --- | --- | --- | --- | --- | --- | --- | --- | --- | --- | --- |
| COC(=O)c1ccc2c(C(=O)c3ccccc3)cc(C(=O)c3ccccc3)c-2cc1 | < 1 µg/mL | 0.3 ×10⁻⁶ cm/s | 5.5 | 5.5 | < 1 µg/mL | 5.6 | < 1 µg/mL | – | – | – | – |
| O=C(NCCc1c[nH]c2ccccc12)c1ccc2ccc(C(=O)c3ccccc3)c-2cc1 | < 1 µg/mL | 0.03 ×10⁻⁶ cm/s | 4.3 | 4.3 | < 1 µg/mL | 4.4 | < 1 µg/mL | 0.69 | – | – | – |
| CN1CCN(C(=O)c2ccc3c(c2)c(C(=O)c2ccccc2)cn3C)CC1 | 68 µg/mL (≈ 188 µM) | 1.9 ×10⁻⁶ cm/s | 2 | 2 | 76 µg/mL (≈ 210 µM) | 0.7 | 78 µg/mL (≈ 216 µM) | < 0.23 | – | – | – |
| O=C(NCCO)c1ccc2[nH]cc(C(=O)c3ccccc3)c2c1 | 15 µg/mL (≈ 48.6 µM) | 0.01 ×10⁻⁶ cm/s | – | – | 18 µg/mL (≈ 58.4 µM) | – | 39 µg/mL (≈ 126 µM) | 0.53 | 0.6 | 1.3 | 1.3 |
| O=C(NCCc1c[nH]c2ccccc12)c1ccc2[nH]cc(C(=O)c3ccccc3)c2c1 | 1 µg/mL (≈ 2.45 µM) | < 0.01 ×10⁻⁶ cm/s | – | 2.8 | < 1 µg/mL | – | < 1 µg/mL | 0.84 | 2.8 | – | 3.3 |
| O=C(NCc1cccnc1)c1ccc2ccc(C(=O)c3ccccc3)c-2cc1 | < 1 µg/mL | 2.4 ×10⁻⁶ cm/s | 3 | 1.4 | < 1 µg/mL | 1.4 | 70 µg/mL (≈ 191 µM) | 0.46 | – | – | – |
| COC(=O)c1ccc2c(C(=O)N(C)C)cn(C)c2c1 | 49 µg/mL (≈ 188 µM) | 4.2 ×10⁻⁶ cm/s | – | – | > 52 µg/mL | – | 50 µg/mL (≈ 192 µM) | 0.82 | 1.4 | 1.9 | 1.9 |
| Cn1cc(C(=O)c2ccccc2)c2cc(C(=O)NCc3cccnc3)ccc21 | < 1 µg/mL | 1.7 ×10⁻⁶ cm/s | 2.1 | 0.9 | 3 µg/mL (≈ 8.12 µM) | 0.9 | 81 µg/mL (≈ 219 µM) | < 0.23 | – | – | – |
| Cn1cc(C(=O)c2ccccc2)c2cc(C(=O)NCCc3c[nH]c4ccccc34)ccc21 | < 1 µg/mL | 0.04 ×10⁻⁶ cm/s | 3.5 | 3.5 | < 1 µg/mL | 3.6 | < 1 µg/mL | 0.79 | – | – | – |
| NC(=O)C1CCN(C(=O)c2c[nH]c3ccccc23)CC1 | – | < 0.01 ×10⁻⁶ cm/s | – | -0.2 | – | – | – | < 0.23 | -0.2 | – | 0.3 |
| CN(C)C(=O)Cc1ccc2cc[nH]c2c1 | > 51 µg/mL | 1.3 ×10⁻⁶ cm/s | – | 1 | > 51 µg/mL | – | > 51 µg/mL | < 0.23 | 1 | – | 1.4 |
| COC(=O)c1ccc2c(ccn2C(=O)c2ccccc2)c1 | < 1 µg/mL | 0.5 ×10⁻⁶ cm/s | 4.4 | 4.4 | < 1 µg/mL | 4.5 | < 1 µg/mL | – | – | – | – |
| Cn1c(NC(=O)Cn2ccccc2=O)cc2ccccc21 | 3 µg/mL (≈ 10.7 µM) | 3.3 ×10⁻⁶ cm/s | – | – | – | – | – | < 0.23 | 1.1 | 1.5 | 1.5 |
| O=C(Nc1ccc2ccccc2c1)c1cccnc1 | 4 µg/mL (≈ 16.1 µM) | – | 2.4 | 2.4 | 6 µg/mL (≈ 24.2 µM) | 1.4 | > 50 µg/mL | 0.67 | – | – | – |
| COC(=O)c1ccc2c(c1)c(C(=O)c1ccccc1)cn2C(=O)c1ccccc1 | < 1 µg/mL | 1.3 ×10⁻⁶ cm/s | 5.2 | 5.2 | < 1 µg/mL | 5.2 | < 1 µg/mL | – | – | – | – |
| NC(=O)C1CCN(C(=O)c2cccc3ccccc23)CC1 | > 71 µg/mL | 0.2 ×10⁻⁶ cm/s | – | 0.8 | > 71 µg/mL | – | > 70 µg/mL | < 0.23 | 0.8 | – | 1.3 |
| COC(=O)c1ccc2ccc(C(=O)Nc3ccccc3)c-2cc1 | < 1 µg/mL | 0.4 ×10⁻⁶ cm/s | 3.8 | 4 | < 1 µg/mL | 4 | < 1 µg/mL | – | – | – | – |

| Compound | solubility thermodynamic at 24 h [1] | Papp [2] | logP ([3]; read-out: logP) | logD ([4]; read-out: logD) | solubility thermodynamic at 24 h [5] | logD ([6]; read-out: logD) | solubility thermodynamic at 24 h [7] | hepatic extraction ratio at 1 µM [8] | logP [3] | logD [4] | logD [6] |
| --- | --- | --- | --- | --- | --- | --- | --- | --- | --- | --- | --- |
| COC(=O)c1ccc2[nH]cc(C(=O)c3ccccc3)c2c1 | < 1 µg/mL | 2.8 ×10⁻⁶ cm/s | – | 2.5 | < 1 µg/mL | – | < 1 µg/mL | – | 2.5 | – | 2.9 |
| CN(C)C(=O)Cc1ccc2ccccc2c1 | 40 µg/mL (≈ 188 µM) | 4.7 ×10⁻⁶ cm/s | – | 2.4 | 39 µg/mL (≈ 183 µM) | – | 41 µg/mL (≈ 192 µM) | 0.4 | 2.4 | – | 2.7 |
| Cn1cc(C(=O)c2ccccc2)c2cc(C(=O)NCCO)ccc21 | 45 µg/mL (≈ 140 µM) | 0.5 ×10⁻⁶ cm/s | 1.3 | 1.6 | 66 µg/mL (≈ 205 µM) | 1.6 | 53 µg/mL (≈ 164 µM) | < 0.23 | – | – | – |
| COC(=O)c1ccc2c(C(=O)c3ccccc3)cn(C(=O)c3ccccc3)c2c1 | < 1 µg/mL | 2.1 ×10⁻⁶ cm/s | 5.2 | 5.2 | < 1 µg/mL | 5.2 | < 1 µg/mL | – | – | – | – |
| O=C(Cn1ccccc1=O)Nc1cc2ccccc2[nH]1 | > 67 µg/mL | 0.1 ×10⁻⁶ cm/s | – | – | > 67 µg/mL | – | > 60 µg/mL | < 0.23 | 0.4 | 1 | 1 |
| COC(=O)c1ccc2c(C(=O)Nc3ccccc3)cn(C)c2c1 | < 1 µg/mL | 2.2 ×10⁻⁶ cm/s | – | – | < 1 µg/mL | – | < 1 µg/mL | – | 2.9 | 3.4 | 3.4 |
| O=C(NCc1cccnc1)c1ccc2[nH]cc(C(=O)c3ccccc3)c2c1 | < 1 µg/mL | 0.1 ×10⁻⁶ cm/s | 1.4 | 0.8 | 1 µg/mL (≈ 2.81 µM) | 0.8 | > 79 µg/mL | 0.56 | – | – | – |
| COC(=O)c1ccc2c(C(=O)c3ccccc3)c[nH]c2c1 | < 1 µg/mL | 1.5 ×10⁻⁶ cm/s | – | 2.7 | < 1 µg/mL | – | < 1 µg/mL | – | 2.7 | – | 3.1 |
| COC(=O)c1ccc2ccn(C(=O)c3ccccc3)c2c1 | < 1 µg/mL | 0.5 ×10⁻⁶ cm/s | 4.3 | 4.3 | < 1 µg/mL | 4.4 | < 1 µg/mL | – | – | – | – |
| COC(=O)c1ccc2ccc(C(=O)c3ccccc3)c-2cc1 | < 1 µg/mL | 0.1 ×10⁻⁶ cm/s | 4.7 | 4.7 | < 1 µg/mL | 4.8 | < 1 µg/mL | – | – | – | – |
| Cn1c(NC(=O)c2cccnc2)cc2ccccc21 | – | 4.9 ×10⁻⁶ cm/s | 1.3 | -0.1 | – | -0.1 | > 59 µg/mL | 0.23 | – | – | – |
| O=C(NCCc1cnc[nH]1)C1=CC2C(C(=O)c3ccccc3)=CN=C2C=C1 (stereo not drawn) | 66 µg/mL (≈ 184 µM) | < 0.01 ×10⁻⁶ cm/s | 0.8 | 0.8 | 78 µg/mL (≈ 218 µM) | 0.7 | > 81 µg/mL | < 0.23 | – | – | – |
| CN(C)C(=O)Cc1ccc2ccn(C)c2c1 | > 53 µg/mL | 7.6 ×10⁻⁶ cm/s | 1.7 | 1.7 | > 53 µg/mL | 1.9 | > 54 µg/mL | < 0.23 | – | – | – |
| CN1CCN(C(=O)c2ccc3[nH]cc(C(=O)c4ccccc4)c3c2)CC1 | 69 µg/mL (≈ 199 µM) | 0.2 ×10⁻⁶ cm/s | 1.3 | 1.3 | – | 0.5 | > 74 µg/mL | < 0.23 | – | – | – |
| Cn1cc(C(=O)c2ccccc2)c2cc(C(=O)NCCc3cnc[nH]3)ccc21 | 72 µg/mL (≈ 193 µM) | 0.1 ×10⁻⁶ cm/s | 1.5 | 1.5 | 107 µg/mL (≈ 287 µM) | 0.9 | 84 µg/mL (≈ 226 µM) | 0.23 | – | – | – |
| Cn1cc(C(=O)N2CCC(C(N)=O)CC2)c2ccccc21 | > 64 µg/mL | 0.2 ×10⁻⁶ cm/s | – | 0.4 | 44 µg/mL (≈ 154 µM) | – | > 71 µg/mL | < 0.23 | 0.4 | – | 1.1 |
| O=C(NCCc1cnc[nH]1)c1ccc2ccc(C(=O)c3ccccc3)c-2cc1 | < 1 µg/mL | 0.3 ×10⁻⁶ cm/s | 2.3 | 2.3 | 57 µg/mL (≈ 154 µM) | 1.3 | > 77 µg/mL | 0.41 | – | – | – |
